Assay [1] concerns HCT-116. Description: Cytotoxicity against human HCT116 cells measured per disk after 5 days by hemocytometer counting. The assay is classed as functional, cell-based. Put shortly:
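HCT-116 cells seeded at 5 × 10^4 cells per T25 flask in RPMI-1640 with 15% FBS, 1% penicillin-streptomycin and 1% glutamine, 37 °C, 5% CO2. Drug added at several concentrations on day 3, then incubated 120 h (5 d). Cells trypsinized, washed and resuspended in HBSS, counted by hemocytometer. Counts normalized to untreated control to give IC50.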

For assay [2], the system named is MC-38. Description: Selective toxicity against mouse C38 cells assessed as differential zone units at 68 ug/mL by disk diffusion soft agar colony formation assay relative to mouse L1210 cells. Format: functional. Put shortly:
(§1)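 Murine Colon 38 and leukemia L1210 cells tested in the disk diffusion soft agar colony formation assay. Differential cytotoxicity expressed as the difference in inhibition zone size between the two lines, in zone units (200 zone units = 6 mm).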

Assay [3] has as its system MC-38. Description: Selective toxicity against mouse C38 cells assessed as differential zone units at 66 ug/mL by disk diffusion soft agar colony formation assay relative to mouse L1210 cells. Format: functional. A digest of the protocol:
as §1
For orientation: In agar diffusion tests the substance spreads into inoculated agar from a disc or well.

In assay [4] the test system is MC-38. Kind of assay: Selective toxicity against mouse C38 cells assessed as differential zone units at 1.9 ug/mL by disk diffusion soft agar colony formation assay relative to mouse L1210 cells. The assay is classed as functional. A digest of the protocol:
as §1

In assay [5] the test system is MC-38. Description: Selective toxicity against mouse C38 cells assessed as differential zone units at 0.26 ug/mL by disk diffusion soft agar colony formation assay relative to mouse L1210 cells. Format: functional. A digest of the protocol:
as §1

Assay [6] relates to MC-38. Description: Selective toxicity against mouse C38 cells assessed as differential zone units at 0.23 ug/mL by disk diffusion soft agar colony formation assay relative to mouse L1210 cells. Format: functional. Put shortly: (§2)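 Disk diffusion soft agar colony-formation assay with murine Colon 38 (colon adenocarcinoma) and L1210 (lymphocytic leukemia) cells. The zone of inhibited colony formation around each disk is measured in zone units, where 200 zone units = 6 mm. Selectivity is the solid tumor minus leukemia zone difference.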

The test system of assay [7] is MC-38. Description: Selective toxicity against mouse C38 cells assessed as differential zone units at 0.24 ug/mL by disk diffusion soft agar colony formation assay relative to mouse L1210 cells. Format: functional. A digest of the protocol:
as §2

Experimental findings from ChEMBL document CHEMBL1773032, “Pierreiones A-D, solid tumor selective pyranoisoflavones and other cytotoxic constituents from Antheroporum pierrei” (J Nat Prod, 2011) are described below.

The structures appear in SMILES notation.

`COc1cc(-c2coc3cc4c(c(OC)c3c2=O)C=CC(C)(C)O4)ccc1OC[C@@H](O)C(C)(C)O` [PIERREIONE A] had an IC50 in assay [1] of 7.5 µg. Besides, the Activity in assay [2] is listed as 300 Zone units. For the compound `COc1cc(-c2coc3cc4c(cc3c2=O)C=CC(C)(C)O4)ccc1OC[C@@H](O)C(C)(C)O` [PIERREIONE B], the Activity in assay [3] came to 300 Zone units. The compound also displayed an IC50 in assay [1] of 18 µg. The compound `COc1cc(-c2coc3cc4c(c(OC)c3c2=O)C=CC(C)(C)O4)ccc1OCC=C(C)C` [PIERREIONE C] came in with an IC50 in assay [1] above 46 µg. For the compound `COc1cc(-c2coc3cc4c(cc3c2=O)C=CC(C)(C)O4)ccc1OCC=C(C)C` [PIERREIONE D], the IC50 in assay [1] amounted to 30 µg. Further, the Activity in assay [4] is 600 Zone units. Take `C=C(C)[C@H]1Cc2c(ccc3c2O[C@@H]2COc4cc(OC)c(OC)cc4[C@]2(O)C3=O)O1` [ROTENOLONE]: the IC50 in assay [1] came out at 0.055 µg. The Activity in assay [5] is recorded as 450 Zone units. With `C=C(C)[C@H]1Cc2c(ccc3c2O[C@@H]2COc4cc(OC)c(OC)cc4[C@@H]2C3=O)O1` [ROTENONE], in assay [6], the Activity was 500 Zone units. Also, the IC50 in assay [1] was found to be 0.045 µg. The compound `COc1cc2c(cc1OC)[C@]1(O)C(=O)c3ccc4c(c3O[C@@H]1CO2)C=CC(C)(C)O4` [TEPHROSIN] returned an IC50 in assay [1] of 0.04 µg. In assay [7], the Activity was found to be 550 Zone units.
